The values below come from article PMC5663466 (Journal of proteome research, 2017).

Test [1] relates to tyrosine and serine/threonine kinases. Particulars: cited from earlier work.
Test [2] concerns protein and lipid kinases in HeLa cell lysate. The experiment in a line: Affinity pulldown-soluble competition in duplex SILAC-labeled HeLa cell lysate. The conditions noted are these: 50 μM soluble competitor against affinity matrix 7. It counts as binding, human. An outline of the steps: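 HeLa cells SILAC-labelled for ≥5 doublings in Lys/Arg-free DMEM with 10% dialysed FBS, 200 μg/ml proline and 0.2 mM light or heavy Lys/Arg, then lysed in modified RIPA buffer. Lysate (300 μg, 2 mg/ml) was pre-incubated 20 min at 4°C with DMSO or test compound (1% DMSO final), then pulled down 3 h at 4°C. SILAC channel beads were combined after washing, digested on-bead with LysC then trypsin, and run as single-shot nanoLC-MS/MS.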

On to `Cc1nc(Nc2ncc(C(=O)Nc3c(C)cccc3Cl)s2)cc(N2CCN(CCO)CC2)n1` [dasatinib], for which, in test [1], the “number of tyrosine and serine/threonine kinases inhibited” value is given as “over 30”. Regarding `COc1cc2c(Oc3ccc(NC(=O)C4(C(=O)Nc5ccc(F)cc5)CC4)cc3F)ccnc2cc1OCCCN1CCOCC1` [foretinib], in test [2], the “number of protein and lipid kinases with specific interaction” value was 29.
